Experimental data taken from ChEMBL document CHEMBL1146744, “Efficient synthesis and structure-activity relationship of honokiol, a neurotrophic biphenyl-type neolignan” (2004).

Legend:
Rattus norvegicus [1] = assay: Neurite length after administration (0.1 uM) in rat cortical neurons; assay type: functional
Summary of the method: (§1)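 E18 Sprague-Dawley rat fetal cortical neurons were plated at 5000 cells/cm² on poly-L-lysine in DMEM with 10% FBS and penicillin/streptomycin for 24 h. They were then switched to serum-free Neurobasal with 2% B27 containing the sample, with 0.5% ethanol as vehicle control. Cells were fixed in PFA and stained with anti-MAP2 (1:1000, overnight, 4 °C) and peroxidase/DAB. Primary process length was averaged over 100 random neurons.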

Rattus norvegicus [2] = assay: Neurite length after administration (1 uM) in rat cortical neurons; assay type: functional; summary of the method: as §1

With `C=CCc1ccc(OC)c(-c2ccc(O)c(CC=C)c2)c1` the Activity (Rattus norvegicus [1]) was 133 µm and the Activity (Rattus norvegicus [2]) was 123 µm.

`C=CCc1cc(-c2cc(CCC)ccc2O)ccc1O` gave an Activity (Rattus norvegicus [1]) of 103 µm and an Activity (Rattus norvegicus [2]) of 120 µm.

`C=CCc1ccc(O)c(-c2ccc(O)c(CC=C)c2)c1` [HONOKIOL] gave an Activity (Rattus norvegicus [1]) of 139 µm and an Activity (Rattus norvegicus [2]) of 142 µm.

For `C=CCc1ccc(O)c(-c2ccc(O)c(CCC)c2)c1`, the Activity (Rattus norvegicus [1]) was 128 µm and the Activity (Rattus norvegicus [2]) was 150 µm.

With `C=CCc1ccc(O)c(-c2ccc(OC)c(CC=C)c2)c1` [METHYLHONOKIOL] the Activity (Rattus norvegicus [1]) was 113 µm and the Activity (Rattus norvegicus [2]) was 114 µm.

`CCCc1ccc(O)c(-c2ccc(O)c(CCC)c2)c1` showed an Activity (Rattus norvegicus [1]) of 101 µm and an Activity (Rattus norvegicus [2]) of 102 µm.

For `C=CCc1ccc(OC)c(-c2ccc(OC)c(CC=C)c2)c1`, the Activity (Rattus norvegicus [1]) was 112 µm and the Activity (Rattus norvegicus [2]) was 111 µm.
